Measured values published in ChEMBL document CHEMBL2040807, “Facile synthesis, cytotoxic and antimicrobial activity studies of a new group of 6-aryl-3-[4-(methylsulfonyl)benzyl]-7H-[1,2,4]triazolo[3,4-b][1,3,4]thiadiazines” (Eur J Med Chem, 2012).
≈ marks a conversion by molar mass, not a printed value. Calls of active or inactive are those of the source. No cut-off for these calls is given here.

Columns and labels:
RAW264.7 [1] = assay: Cytotoxicity against mouse RAW264.7 cells assessed as cell death at 12.5 uM after 48 hrs by MTT assay; assay type: functional; details: pooled result: one value given for 2 cell lines, strains, targets or settings
Procedure, shortened: (§1)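 Both cell lines were seeded at 1×10⁴ cells per well, with viability checked first by trypan blue exclusion. Compounds were tested in triplicate for 48 h at 37 °C in 5% CO₂. Medium was then replaced with serum-free DMEM, MTT was added, and plates were held 3 h at 37 °C. Formazan was dissolved in DMSO for 15 min and read at 570 nm. % cell death = (A_DMSO − A_sample)/A_DMSO × 100.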

RAW264.7 [2] = assay: Cytotoxicity against mouse RAW264.7 cells assessed as cell death at 25 uM after 48 hrs by MTT assay; assay type: functional; details: pooled result: one value given for 2 cell lines, strains, targets or settings; procedure, shortened: as §1
RAW264.7 [3] = assay: Cytotoxicity against mouse RAW264.7 cells assessed as cell death at 50 uM after 48 hrs by MTT assay; assay type: functional; details: pooled result: one value given for 2 cell lines, strains, targets or settings; procedure, shortened: as §1
RAW264.7 [4] = assay: Cytotoxicity against mouse RAW264.7 cells assessed as cell death at 100 uM after 48 hrs by MTT assay; assay type: functional; details: pooled result: one value given for 2 cell lines, strains, targets or settings; procedure, shortened: as §1
RAW264.7 [5] = assay: Cytotoxicity against mouse RAW264.7 cells after 48 hrs by MTT assay; assay type: functional, cell-based; details: RAW264.7, 48 h
Procedure, shortened: (§2)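 Cells seeded at 1 x 10^4 per well (viability by Trypan blue exclusion) and treated in triplicate at 100, 50, 25 and […], 48 h at 37 °C, 5% CO2. Medium was then replaced with serum-free DMEM plus MTT for 3 h. Formazan was dissolved in DMSO for 15 min at 37 °C and read at 570 nm. % cell death was taken relative to vehicle (DMSO) control, and IC50 derived from it.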

HT-29 [6] = assay: Cytotoxicity against human HT-29 cells after 48 hrs by MTT assay; assay type: functional, cell-based; details: HT-29, 48 h; procedure, shortened: as §2
Escherichia coli = assay: Antibacterial activity against Escherichia coli after 16 hrs by broth dilution method; assay type: functional
Procedure, shortened: (§3)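 Compound stocks at 1 mg/mL in DMF, serially twofold diluted in trypticase soya broth tubes. Organisms were grown 6 h at 37 °C in trypticase soya broth, adjusted to McFarland […] (10^8 cfu/mL) in PBS, then diluted 10^3-fold in broth to 10^5 cfu/mL; 1 mL of this inoculum was added per tube. Tubes were incubated 16 h at 37 °C, with inoculum and broth controls. MIC was read as the lowest concentration with no visible growth.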

Staphylococcus aureus = assay: Antibacterial activity against Staphylococcus aureus after 16 hrs by broth dilution method; assay type: functional; procedure, shortened: as §3
Pseudomonas aeruginosa = assay: Antibacterial activity against Pseudomonas aeruginosa after 16 hrs by broth dilution method; assay type: functional; procedure, shortened: as §3
Bacillus cereus = assay: Antibacterial activity against Bacillus cereus after 16 hrs by broth dilution method; assay type: functional; procedure, shortened: as §3
Candida albicans = assay: Antifungal activity against Candida albicans after 16 hrs by broth dilution method; assay type: functional; procedure, shortened: as §3
RAW264.7 [7] = assay: Cytotoxicity against mouse RAW264.7 cells assessed as cell death at 2.5 uM after 48 hrs by MTT assay; assay type: functional
HT-29 [8] = assay: Cytotoxicity against human HT-29 cells assessed as cell death at 2.5 uM after 48 hrs by MTT assay; assay type: functional
HT-29 [9] = assay: Cytotoxicity against human HT-29 cells assessed as cell death at 12.5 uM after 48 hrs by MTT assay; assay type: functional; details: pooled result: one value given for 2 cell lines, strains, targets or settings; procedure, shortened: as §1
HT-29 [10] = assay: Cytotoxicity against human HT-29 cells assessed as cell death at 25 uM after 48 hrs by MTT assay; assay type: functional; details: pooled result: one value given for 2 cell lines, strains, targets or settings; procedure, shortened: as §1

Row | SMILES | Activity (RAW264.7 [1]) | Activity (RAW264.7 [2]) | Activity (RAW264.7 [3]) [%] | Activity (RAW264.7 [4]) [%] | IC50 (RAW264.7 [5]) [µM] | IC50 (HT-29 [6]) [µM] | MIC (Escherichia coli) [µg/mL] | MIC (Staphylococcus aureus) [µg/mL] | MIC (Pseudomonas aeruginosa) [µg/mL] | MIC (Bacillus cereus) [µg/mL] | MIC (Candida albicans) [µg/mL] | Activity (RAW264.7 [7]) [%] | Activity (HT-29 [8]) [%] | Activity (HT-29 [9]) | Activity (HT-29 [10])
1 | CS(=O)(=O)c1ccc(Cc2nnc3n2N=C(c2ccccc2)CS3)cc1 | 41.97% | 50.95% | 46.73 | 55.51 | 25 | 25 | 6.25 (≈ 16.3 µM) | 6.25 (≈ 16.3 µM) | 6.25 (≈ 16.3 µM) | 6.25 (≈ 16.3 µM) | 25 (≈ 65 µM) | – | – | – | –
2 | CS(=O)(=O)c1ccc(Cc2nnc3n2N=C(c2ccc(-c4ccccc4)cc2)CS3)cc1 | 58.2% | 60.19% | 67.93 | 74.77 | 12.5 | 12.5 | 6.25 (≈ 13.6 µM) | 6.25 (≈ 13.6 µM) | 6.25 (≈ 13.6 µM) | 6.25 (≈ 13.6 µM) | 6.25 (≈ 13.6 µM) | – | – | – | –
3 | OC(Cn1cncn1)(Cn1cncn1)c1ccc(F)cc1F [FLUCONAZOLE] | – | – | – | – | – | – | – | – | – | – | 0.8 (≈ 2.61 µM) | – | – | – | –
4 | COc1cccc2c1C(=O)c1c(O)c3c(c(O)c1C2=O)C[C@@](O)(C(=O)CO)C[C@@H]3O[C@H]1C[C@H](N)[C@H](O)[C@H](C)O1 [DOXORUBICIN] | – | – | – | – | – | – | – | – | – | – | – | 78.2 | 78.2 | – | –
5 | Cc1ccc(C2=Nn3c(Cc4ccc(S(C)(=O)=O)cc4)nnc3SC2)cc1 | inactive | 1.26% | 37.91 | 38.53 | > 100 | > 100 | 12.5 (≈ 31.4 µM) | 12.5 (≈ 31.4 µM) | 12.5 (≈ 31.4 µM) | 12.5 (≈ 31.4 µM) | 1.56 (≈ 3.92 µM) | – | – | inactive | –
6 | CS(=O)(=O)c1ccc(Cc2nnc3n2N=C(c2cc(Cl)sc2S(N)(=O)=O)CS3)cc1 | 22.8% | 18.66% | 27.46 | 35.22 | > 100 | > 100 | 6.25 (≈ 12.4 µM) | 12.5 (≈ 24.8 µM) | 6.25 (≈ 12.4 µM) | 12.5 (≈ 24.8 µM) | 6.25 (≈ 12.4 µM) | – | – | – | –
7 | CS(=O)(=O)c1ccc(Cc2nnc3n2N=C(c2ccc(Cl)cc2Cl)CS3)cc1 | 27.99% | 24.19% | 27.33 | 30.99 | > 100 | > 100 | 3.12 (≈ 6.89 µM) | 12.5 (≈ 27.6 µM) | 6.25 (≈ 13.8 µM) | 6.25 (≈ 13.8 µM) | 6.25 (≈ 13.8 µM) | – | – | – | –
8 | CS(=O)(=O)c1ccc(Cc2nnc3n2N=C(c2ccc(O)c(C(N)=O)c2)CS3)cc1 | 24.81% | 24.66% | 33.06 | 37.08 | > 100 | > 100 | 6.25 (≈ 14.1 µM) | 12.5 (≈ 28.2 µM) | 6.25 (≈ 14.1 µM) | 3.12 (≈ 7.05 µM) | 3.12 (≈ 7.05 µM) | – | – | – | –
9 | CS(=O)(=O)c1ccc(Cc2nnc3n2N=C(c2cc(Cl)cc4c2-c2ccc(Cl)cc2C4)CS3)cc1 | 41.05% | 44.8% | 43.12 | 50.33 | 100 | 100 | 6.25 (≈ 11.5 µM) | 12.5 (≈ 23.1 µM) | 3.12 (≈ 5.77 µM) | 6.25 (≈ 11.5 µM) | 6.25 (≈ 11.5 µM) | – | – | – | –
10 | CC1(C)S[C@@H]2[C@H](NC(=O)Cc3ccccc3)C(=O)N2[C@H]1C(=O)O [PENICILLIN G] | – | – | – | – | – | – | 0.12 (≈ 0.359 µM) | 0.12 (≈ 0.359 µM) | 0.12 (≈ 0.359 µM) | 0.12 (≈ 0.359 µM) | – | – | – | – | –
11 | CS(=O)(=O)c1ccc(Cc2nnc3n2N=C(c2cc(Cl)sc2Cl)CS3)cc1 | inactive | inactive | 25.54 | 47.27 | > 100 | > 100 | 6.25 (≈ 13.6 µM) | 6.25 (≈ 13.6 µM) | 6.25 (≈ 13.6 µM) | 6.25 (≈ 13.6 µM) | 3.12 (≈ 6.8 µM) | – | – | inactive | inactive
12 | CS(=O)(=O)c1ccc(Cc2nnc3n2N=C(c2cc4ccccc4c(=O)o2)CS3)cc1 | 22.43% | 25.58% | 14.86 | 10.63 | > 100 | > 100 | 6.25 (≈ 13.8 µM) | 6.25 (≈ 13.8 µM) | 6.25 (≈ 13.8 µM) | 6.25 (≈ 13.8 µM) | 3.12 (≈ 6.91 µM) | – | – | – | –
